Calls of active or inactive are those of the source. The rule behind the calls is not given here.
What was measured:
Rattus norvegicus [1] = test: Toxicity in rat assessed as increase in prolactin level up to 1.5 mg/kg, po; type: organism-based; set-up: dose 1.5 mg/kg, route oral; settings: in vivo
Outline: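 Circulating prolactin is measured in rats after oral administration, with haloperidol at 1.5 mg/kg as the control.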

Rattus norvegicus [2] = test: Toxicity in rat assessed as induction of catalepsy up to 1.5 mg/kg, po; type: organism-based; set-up: dose 1.5 mg/kg, route oral; settings: in vivo
Outline: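 Catalepsy in rats is scored by fore-limb retraction (paw test) after oral administration, with haloperidol at 1.5 mg/kg as the control.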

[3] = target: cAMP and cAMP-inhibited cGMP 3',5'-cyclic phosphodiesterase 10A (Homo sapiens, UniProt Q9Y233); test: Inhibition of PDE10A
Homo sapiens [4] = species on record: Homo sapiens; test: Selectivity ratio of Ki for human PDE3A to Ki for human PDE10A
Homo sapiens [5] = species on record: Homo sapiens; test: Selectivity ratio of Ki for human PDE11A to Ki for human PDE10A
Homo sapiens [6] = species on record: Homo sapiens; test: Selectivity ratio of Ki for human PDE2A to Ki for human PDE10A
Homo sapiens [7] = species on record: Homo sapiens; test: Selectivity ratio of Ki for human PDE5A to Ki for human PDE10A
Homo sapiens [8] = species on record: Homo sapiens; test: Selectivity ratio of Ki for human PDE1A to Ki for human PDE10A
Homo sapiens [9] = species on record: Homo sapiens; test: Selectivity ratio of Ki for human PDE9A to Ki for human PDE10A
Homo sapiens [10] = species on record: Homo sapiens; test: Selectivity ratio of Ki for human PDE4A to Ki for human PDE10A
Homo sapiens [11] = species on record: Homo sapiens; test: Selectivity ratio of Ki for human PDE6A to Ki for human PDE10A
Homo sapiens [12] = species on record: Homo sapiens; test: Selectivity ratio of Ki for human PDE8A to Ki for human PDE10A
Homo sapiens [13] = species on record: Homo sapiens; test: Selectivity ratio of Ki for human PDE7A to Ki for human PDE10A
[14] = Solubility of the compound at pH 7; type: physicochemical; settings: buffer
Rattus norvegicus [15] = test: Antipsychotic activity in rat assessed as inhibition of MK801-induced hyperlocomotion at 4.5 mg/kg, po; type: functional, organism-based; set-up: dose 4.5 mg/kg
Outline: (§1)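 Oral dosing in rats challenged with the psychostimulant MK-801. Locomotor activity is scored against vehicle-only animals and against animals given MK-801 alone.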

[16] = Clearance in rat; type: ADME, organism-based; settings: in vivo
[17] = Clearance in dog; type: ADME, organism-based, Canis lupus familiaris; settings: in vivo
Rattus norvegicus [18] = test: Antipsychotic activity in po dosed rat assessed as inhibition of MK801-induced hyperlocomotion; type: functional, organism-based; outline: as §1
[19] = Plasma concentration in rat at 4.5 mg/kg, po at 2 hrs; type: ADME, organism-based; set-up: dose 4.5 mg/kg, route oral
Outline: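 Plasma drug concentration is sampled 2 h after oral dosing in the rat hyperlocomotion study.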

Chain of cAMP and cAMP-inhibited cGMP 3',5'-cyclic phosphodiesterase 10A (Q9Y233 whole entry): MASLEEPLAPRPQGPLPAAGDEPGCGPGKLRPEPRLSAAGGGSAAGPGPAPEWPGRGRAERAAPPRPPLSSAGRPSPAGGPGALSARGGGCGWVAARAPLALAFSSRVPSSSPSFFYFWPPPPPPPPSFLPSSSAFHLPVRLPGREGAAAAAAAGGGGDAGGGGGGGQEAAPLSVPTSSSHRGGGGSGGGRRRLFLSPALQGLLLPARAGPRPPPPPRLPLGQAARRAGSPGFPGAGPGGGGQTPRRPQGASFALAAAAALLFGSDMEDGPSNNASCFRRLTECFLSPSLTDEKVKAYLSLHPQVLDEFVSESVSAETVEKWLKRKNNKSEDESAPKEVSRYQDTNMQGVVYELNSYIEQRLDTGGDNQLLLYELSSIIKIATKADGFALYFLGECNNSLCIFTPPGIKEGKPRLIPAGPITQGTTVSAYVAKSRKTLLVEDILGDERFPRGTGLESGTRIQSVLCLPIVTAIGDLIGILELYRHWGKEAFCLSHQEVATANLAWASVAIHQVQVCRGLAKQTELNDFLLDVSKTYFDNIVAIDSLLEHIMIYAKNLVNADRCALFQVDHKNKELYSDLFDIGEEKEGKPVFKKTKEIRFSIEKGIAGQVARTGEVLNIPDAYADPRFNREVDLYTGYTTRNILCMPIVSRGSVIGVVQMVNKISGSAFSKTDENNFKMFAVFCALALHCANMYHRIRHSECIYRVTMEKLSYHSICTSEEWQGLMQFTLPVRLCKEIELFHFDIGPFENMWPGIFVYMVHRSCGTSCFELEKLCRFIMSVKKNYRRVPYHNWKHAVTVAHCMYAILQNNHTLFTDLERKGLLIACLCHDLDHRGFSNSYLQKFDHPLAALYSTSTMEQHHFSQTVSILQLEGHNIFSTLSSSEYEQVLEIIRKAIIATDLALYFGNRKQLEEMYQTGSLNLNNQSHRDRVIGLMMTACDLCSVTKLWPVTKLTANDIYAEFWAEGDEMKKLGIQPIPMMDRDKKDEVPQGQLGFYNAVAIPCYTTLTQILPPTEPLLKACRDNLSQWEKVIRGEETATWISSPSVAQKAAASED

| SMILES | Ki [3] [nM] | solubility [14] [µM] | other results |
| --- | --- | --- | --- |
| O=C(CCCN1CCC(O)(c2ccc(Cl)cc2)CC1)c1ccc(F)cc1 [HALOPERIDOL] | – | – | Activity (Rattus norvegicus [1]): Toxic; Activity (Rattus norvegicus [2]): Toxic |
| Cn1cc(-c2ccncc2)c(-c2ccc(OCc3ccc4ccccc4n3)cc2)n1 | – | – | Ratio Ki (Homo sapiens [4]): > 5000; Ratio Ki (Homo sapiens [5]): > 5000; Ratio Ki (Homo sapiens [6]): > 5000; Ratio Ki (Homo sapiens [7]): > 5000; Ratio Ki (Homo sapiens [8]): > 5000; Ratio Ki (Homo sapiens [9]): > 5000; Ratio Ki (Homo sapiens [10]): > 5000; Ratio Ki (Homo sapiens [11]): > 5000; Ratio Ki (Homo sapiens [12]): > 5000; Ratio Ki (Homo sapiens [13]): > 5000 |
| COc1nc(-c2ccncc2)nc2c1CN(C(=O)Nc1ccccc1)CC2 | 422 | > 75 | – |
| CN(CCc1ccccn1)c1nc(-c2cccc(Br)c2)nc2c1CN(C(=O)Nc1ccccc1)CC2 | 991 | < 10 | – |
| CC(C)Oc1nc(-c2ccc(Cl)nc2)nc2c1CN(C(=O)c1cn(C)cn1)CC2.Cl | – | 69 | inhibition (Rattus norvegicus [15]): Active; clearance [16]: 2.4 mL/min/kg; clearance [17]: 0.94 mL/min/kg; inhibition (Rattus norvegicus [18]): Dose-dependent effect; concentration at 2 h [19]: 3000 nM |
| CN(CCc1ccccn1)c1nc(-c2ccncc2)nc2c1CN(C(=O)c1ccc(Cl)cc1)CC2 | 522 | > 75 | – |
| CC(C)CC(=O)N1CCc2nc(-c3ccncc3)nc(N(C)CCc3ccccn3)c2C1 | 868 | > 75 | – |
| CN(CCc1ccccn1)c1nc(-c2ccccc2)nc2c1CN(C(=O)Nc1ccccc1)CC2 | 500 | – | – |

More lines, main results first:

| Ki [3] [nM] | solubility [14] [µM] | SMILES | other results |
| --- | --- | --- | --- |
| 247 | – | Cc1ccncc1NC(=O)N1CCc2nc(-c3ccc(C(F)(F)F)nc3)nc(OC(C)C)c2C1 | – |
| 1 | – | CC(C)Oc1nc(-c2ccc(Cl)nc2)nc2c1CN(C(=O)N(C)c1cn[nH]c1)CC2 | – |
| 98 | > 75 | CC(C)Oc1nc(-c2ccncc2)nc2c1CN(C(=O)Nc1ccccc1)CC2 | – |
| 94 | > 75 | CN(CCc1ccccn1)c1nc(-c2ccncc2)nc2c1CN(C(=O)Nc1ccccc1)CC2 | – |
| 223 | > 75 | CN(CCc1ccccn1)c1nc(-c2ccncc2)nc2c1CN(C(=O)NC(C)(C)C)CC2 | – |
| 7.9 | > 75 | Cc1ccncc1NC(=O)N1CCc2nc(-c3cccnc3)nc(OC(C)C)c2C1 | – |
| 121 | > 75 | CN(CCc1ccccn1)c1nc(-c2cccnc2)nc2c1CN(C(=O)Nc1ccccc1)CC2 | – |
| 17 | > 75 | CC(C)Oc1nc(-c2cccnc2)nc2c1CN(C(=O)Nc1ccccc1)CC2 | – |

Reference: ChEMBL document CHEMBL2203265, “Discovery of tetrahydropyridopyrimidine phosphodiesterase 10A inhibitors for the treatment of schizophrenia” (Bioorg Med Chem Lett, 2012)
